# Source: ChEMBL document CHEMBL4196192, “MEPicides: α,β-Unsaturated Fosmidomycin Analogues as DXR Inhibitors against Malaria” (J Med Chem, 2018)
# Activity calls are given as the source filed them. No cut-off for these calls is given here.
# Experiments:
# [1] = system: Plasmodium berghei; assay: (§1) Antimalarial activity against luciferase-expressing Plasmodium berghei ANKA infected in Swiss Webster mouse assessed as reduction in parasitemia at 20 mg/kg, ip administered daily for 5 days starting from 2 days post infection by luciferase-luciferin based reporter assay; format: functional, organism-based
# [2] = system: Plasmodium falciparum; assay: Growth inhibition of Plasmodium falciparum 3D7 asynchronous cultures by PicoGreen dye based assay; format: functional, organism-based
# [3] = target: T1, 1-deoxy-D-xylulose 5-phosphate reductoisomerase, apicoplastic (Plasmodium falciparum (isolate 3D7)) (UniProt Q8IKG4); assay: Inhibition of Plasmodium falciparum DXR assessed as reduction in NADPH oxidation at 100 uM in presence of DOXP by UV-visible spectrophotometry
# T1 sequence (whole entry): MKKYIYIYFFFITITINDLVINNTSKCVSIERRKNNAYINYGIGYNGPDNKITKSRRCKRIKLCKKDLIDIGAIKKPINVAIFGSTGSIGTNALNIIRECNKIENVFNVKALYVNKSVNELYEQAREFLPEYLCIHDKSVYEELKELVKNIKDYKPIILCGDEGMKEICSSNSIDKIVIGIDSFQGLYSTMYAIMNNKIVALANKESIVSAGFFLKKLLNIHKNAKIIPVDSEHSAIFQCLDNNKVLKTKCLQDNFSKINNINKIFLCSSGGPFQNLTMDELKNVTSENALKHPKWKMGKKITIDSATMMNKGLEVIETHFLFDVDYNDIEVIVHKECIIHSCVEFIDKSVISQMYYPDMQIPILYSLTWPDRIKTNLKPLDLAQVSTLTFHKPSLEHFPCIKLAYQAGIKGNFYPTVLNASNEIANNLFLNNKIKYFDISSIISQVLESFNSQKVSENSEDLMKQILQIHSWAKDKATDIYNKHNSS
# Outline: (§2)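 Recombinant P. falciparum DXR (0.86 μM) in 100 mM Tris pH 7.8, 25 mM MgCl2, 150 μM NADPH, at 37 °C; inhibitor at a single 100 μM; reaction started with 144 μM DOXP; NADPH oxidation followed at 340 nm by UV-vis spectrophotometry; percent remaining activity; duplicate.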
# [4] = Half life in mouse plasma; format: ADME, cell-free
# [5] = Selectivity index, ratio of IC50 for cytotoxicity in human HepG2 cells to IC50 for growth inhibition of Plasmodium falciparum 3D7 asynchronous cultures; format: toxicity, cell-based; settings: read-out: Ratio IC50
# [6] = system: Plasmodium falciparum; assay: Growth inhibition of Plasmodium falciparum 3D7 asynchronous cultures at 0.01 to 100 uM incubated for 72 hrs in presence of excess IPP by PicoGreen dye based assay; format: functional, organism-based
# [7] = system: Plasmodium falciparum; assay: Resistance index, ratio of IC50 for Plasmodium falciparum containing had1 mutation to IC50 for growth inhibition of wild type Plasmodium falciparum 3D7 asynchronous cultures; format: functional
# [8] = system: Plasmodium falciparum; assay: Growth inhibition of Plasmodium falciparum containing had1 mutation expressing GFP-HAD1 by PicoGreen dye based assay; format: functional, organism-based
# [9] = system: HepG2; assay: Cytotoxicity in human HepG2 cells; format: cell-based
# [10] = Half life in mouse liver microsomes; format: ADME, microsome
# [11] = system: Plasmodium falciparum; assay: Growth inhibition of Plasmodium falciparum; format: functional, organism-based
# [12] = target: T2, 1-deoxy-D-xylulose 5-phosphate reductoisomerase, apicoplastic (Plasmodium falciparum (isolate 3D7), UniProt Q8IKG4); assay: Inhibition of Plasmodium falciparum DXR assessed as reduction in NADPH oxidation in presence of DOXP by UV-visible spectrophotometry
# T2 sequence (Q8IKG4 whole entry): T1 sequence (whole entry)
# Outline: (§3)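 Recombinant P. falciparum DXR (0.86 μM) in 100 mM Tris pH 7.8, 25 mM MgCl2 and 150 μM NADPH at 37 °C. Reaction started with 144 μM DOXP. NADPH oxidation followed at 340 nm by UV–visible spectrophotometry. Compounds were screened first at a single 100 μM concentration as percent remaining activity. Assays were run in duplicate.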
# [13] = target: T2, 1-deoxy-D-xylulose 5-phosphate reductoisomerase, apicoplastic; assay: Inhibition of Plasmodium falciparum DXR; outline: as §3
# [14] = target: T1, 1-deoxy-D-xylulose 5-phosphate reductoisomerase, apicoplastic (Plasmodium falciparum (isolate 3D7)); assay: Inhibition of Plasmodium falciparum DXR assessed as remaining enzyme activity by measuring NADPH oxidation at 100 uM in presence of DOXP by UV-visible spectrophotometry; outline: as §2
# [15] = target: T1, 1-deoxy-D-xylulose 5-phosphate reductoisomerase, apicoplastic (Plasmodium falciparum (isolate 3D7)); assay: Inhibition of DXR in Plasmodium falciparum 3D7 assessed as reduction in CDP-ME levels at 5 times growth inhibitory IC50 incubated for 10 hrs by LC-MS/MS method
# [16] = system: Mus musculus; assay: Toxicity in luciferase-expressing Plasmodium berghei ANKA infected Swiss Webster mouse assessed as induction of adverse events at 20 mg/kg, ip administered daily for 5 days starting from 2 days post infection; format: organism-based; settings: in vivo
# Outline: (§4)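 Female Swiss Webster mice (25–30 g) infected ip with 10^3 luciferase-expressing P. berghei, then given ip doses daily for 5 days from day 2 in 2% methylcellulose/0.5% Tween 80 vehicle, groups of five; mice observed for adverse effects over the dosing period.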
# [17] = system: Plasmodium berghei; assay: as §1, with “parasitemia by measuring reduction in luciferin signal intensity” for “parasitemia”, “50” for “20”, “assay relative to untreated control” for “assay”; format: functional, organism-based
# [18] = system: Plasmodium berghei; assay: as §1, with “parasitemia by measuring reduction in luciferin signal intensity” for “parasitemia”, “assay relative to untreated control” for “assay”; format: functional
# [19] = target: T1, 1-deoxy-D-xylulose 5-phosphate reductoisomerase, apicoplastic (Plasmodium falciparum (isolate 3D7)); assay: Inhibition of DXR in Plasmodium falciparum 3D7 assessed as reduction in MEP levels at 5 times growth inhibitory IC50 incubated for 10 hrs by LC-MS/MS method
# [20] = target: T1, 1-deoxy-D-xylulose 5-phosphate reductoisomerase, apicoplastic (Plasmodium falciparum (isolate 3D7)); assay: Inhibition of DXR in Plasmodium falciparum 3D7 assessed as reduction in MEcPP levels at 5 times growth inhibitory IC50 incubated for 10 hrs by LC-MS/MS method
# [21] = system: Mus musculus; assay: Toxicity in luciferase-expressing Plasmodium berghei ANKA infected Swiss Webster mouse assessed as induction of adverse events at 50 mg/kg, ip administered daily for 5 days starting from 2 days post infection; format: organism-based; settings: in vivo; outline: as §4
# [22] = system: Plasmodium falciparum; assay: Effect on DXR protein level in Plasmodium falciparum 3D7 at 5 times growth inhibitory IC50 incubated for 10 hrs by LC-MS/MS method; format: organism-based
# [23] = system: Plasmodium falciparum; assay: Growth inhibition of Plasmodium falciparum containing had1 mutation at 0.01 to 100 uM by PicoGreen dye based assay; format: functional, organism-based
structure (smiles),measurement,setting,value
CCN(CC)CCCC(C)Nc1ccnc2cc(Cl)ccc12 (configuration not stated),Activity,[1],Active
CC(=O)N(C/C=C/P(=O)(O)O)OCc1ccc(-c2ccccc2)cc1,IC50,[2],2300 nM
same,inhibition,[3],> 75%
O=CN(O)C/C=C/P(=O)([O-])O.[Na+],t1/2,[4],> 2 h
same,selectivity ratio,[5],2630
same,IC50,[2],19 nM
same,growth inhibition (GI),[6],inactive
same,Ratio IC50,[7],3.4
same,growth inhibition (GI),[8],Active
same,inhibition,[3],> 75%
same,IC50,[9],> 50000 nM
same,t1/2,[10],> 1 h
CC(=O)N(C/C=C/P(=O)(O)O)OC(C)c1ccccc1 (configuration not stated),IC50,[2],1200 nM
same,inhibition,[3],> 75%
CC(=O)N(O)CCCP(=O)(O)O,IC50,[11],90 to 350 nM
same,IC50,[2],511 nM
same,inhibition,[3],> 75%
same,IC50,[12],23 nM
same,IC50,[13],24 nM
O=CN(O)CCCP(=O)(O)O [FOSMIDOMYCIN SODIUM],IC50,[11],90 to 350 nM
same,IC50,[2],1090 nM
same,inhibition,[3],> 75%
COC(=O)N(O)C/C=C/P(=O)(OCOC(=O)C(C)(C)C)OCOC(=O)C(C)(C)C,IC50,[2],23700 nM
CC(=O)N(O)C/C=C/P(=O)(O)O,IC50,[2],202 nM
same,inhibition,[3],> 75%
same,IC50,[12],206 nM
CC(=O)N(C/C=C/P(=O)(OCOC(=O)C(C)(C)C)OCOC(=O)C(C)(C)C)OCc1ccc2ccccc2c1,IC50,[2],50500 nM
C[C@@H]1CC[C@H]2[C@@H](C)C(=O)O[C@@H]3O[C@@]4(C)CC[C@@H]1[C@]32OO4 [ARTEMISININ],IC50,[2],10.4 nM
CC(=O)N(CCCP(=O)(OCOC(=O)C(C)(C)C)OCOC(=O)C(C)(C)C)OCc1ccc2ccccc2c1,IC50,[11],33200 nM
O=C(N(O)C/C=C/P(=O)(O)O)C(F)(F)F,IC50,[2],113000 nM
same,Activity,[14],37%
same,inhibition,[3],> 75%
COC(=O)N(O)C/C=C/P(=O)(O)O,IC50,[2],28600 nM
same,inhibition,[3],> 75%
CC(=O)N(O)C/C=C/P(=O)(OCOC(=O)C(C)(C)C)OCOC(=O)C(C)(C)C,IC50,[2],18 nM
CC(=O)N(C/C=C/P(=O)(OCOC(=O)C(C)(C)C)OCOC(=O)C(C)(C)C)OCc1ccc(-c2ccccc2)cc1,IC50,[2],44100 nM
CC(=O)N(C/C=C/P(=O)(O)O)OCc1ccc2ccccc2c1,IC50,[2],26100 nM
same,Activity,[14],25%
same,inhibition,[3],> 75%
CC(C)(C)C(=O)OCOP(=O)(/C=C/CN(O)C=O)OCOC(=O)C(C)(C)C,t1/2,[4],< 0.083 h
same,inhibition,[15],Active
same,Activity,[16],Non-Toxic
same,IC50,[2],13 nM
same,growth inhibition (GI),[6],inactive
same,Activity,[17],Active
same,growth inhibition (GI),[8],Active
same,log(activity),[18],3
same,inhibition,[19],Active
same,inhibition,[20],Active
same,Activity,[21],Non-Toxic
same,IC50,[9],> 50000 nM
same,Activity,[22],Non-Toxic
CC(=O)N(C/C=C/P(=O)(OCOC(=O)C(C)(C)C)OCOC(=O)C(C)(C)C)OCc1ccc(C(C)C)cc1,IC50,[2],55200 nM
CC(C)(C)C(=O)OCOP(=O)(/C=C/CN(O)C(=O)C(F)(F)F)OCOC(=O)C(C)(C)C,IC50,[2],14300 nM
CC(=O)N(C/C=C/P(=O)(O)O)OCc1ccc(C(C)C)cc1,IC50,[2],1100 nM
same,inhibition,[3],> 75%
same,growth inhibition (GI),[23],inactive
